Screens as filed in PubChem.
EBI2 antag = antagonists of human EBI2 receptor; EBI2 beta-arrestin recruitment, luminescence, 7a,25-OHC stimulated; inhibition, % at 5 µM; hit rate 0.81% among 360,000; AID 651636; in the data active = inhibition above about 38%;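 also: enzyme fragment complementation signal reports receptor beta-arrestin coupling in cells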
Target sequence (P32249 whole entry, looked up, the tested form may be a part): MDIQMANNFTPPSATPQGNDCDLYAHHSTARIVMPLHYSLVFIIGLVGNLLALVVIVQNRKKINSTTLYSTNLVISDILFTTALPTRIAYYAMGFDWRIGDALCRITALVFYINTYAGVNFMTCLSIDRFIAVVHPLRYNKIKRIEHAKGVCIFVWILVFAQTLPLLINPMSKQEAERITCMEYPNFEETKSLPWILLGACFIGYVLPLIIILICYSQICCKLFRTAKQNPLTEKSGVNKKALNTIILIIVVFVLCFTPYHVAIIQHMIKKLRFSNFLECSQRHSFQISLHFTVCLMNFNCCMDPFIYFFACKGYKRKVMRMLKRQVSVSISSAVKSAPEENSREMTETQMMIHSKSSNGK
Beta2AR agonist = activates human beta-2 adrenergic receptor causing internalization; P07550; Am2.2-beta2AR cells, FAP receptor internalization, flow cytometry; response, % (no concentration beside the values); hit rate 0.43% among 340,000; AID 504454;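 active = response above a set limit, near 3 SD of response in nonfluorescent compounds, cut at about 42% in these data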
APJ agonist = agonists of human APJ apelin receptor. hit rate 0.11% among 330,000. CHO-K1 APJ PathHunter beta-arrestin, luminescence; 0% DMSO wells, 100% apelin. activation, % at 20 µM;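 active = activation more than six SD over the plate average, tested at 20 µM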
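Incubation: overnight seeding, 90 min compound at 25 °C, 1 h detection; test system: PathHunter CHO-K1 APJ (AGTRL-1) beta-arrestin reporter cells; amount: 1000 cells/well; doses: one dose, 20 µM compound, 1% DMSO; measured by: beta-gal luminescence; measure: agonist-driven arrestin binding to APJ; benchmarks: negative DMSO alone, positive Apelin-13 at 10 nM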
CXCR6 inh = blocks human CXCR6 beta-arrestin recruitment | O00574 | CHO-K1 PathHunter CXCR6 beta-arrestin, luminescence | hit rate 0.36% among 360,000 | inhibition, % at 20 µM; in the data active = inhibition above about 34%, passing the limit was not always enough;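 also: antagonist mode with CXCL16 agonist at 10 nM final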
Target sequence (O00574 whole entry, looked up): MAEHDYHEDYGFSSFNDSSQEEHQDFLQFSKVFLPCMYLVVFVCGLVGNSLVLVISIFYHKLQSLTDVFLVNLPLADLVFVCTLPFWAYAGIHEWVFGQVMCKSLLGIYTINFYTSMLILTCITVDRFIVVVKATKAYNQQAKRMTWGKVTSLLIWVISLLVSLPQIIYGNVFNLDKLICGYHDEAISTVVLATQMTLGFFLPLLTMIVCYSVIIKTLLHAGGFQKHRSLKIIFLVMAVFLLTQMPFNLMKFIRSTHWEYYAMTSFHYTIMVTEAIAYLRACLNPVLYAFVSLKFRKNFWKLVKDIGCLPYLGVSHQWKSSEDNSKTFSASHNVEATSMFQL
CCR6 antagonist = blocks CCL20-driven beta-arrestin recruitment at human CCR6; inhibition, % at 20 µM; AID 493098; hit rate 0.49% among 340,000; P51684; CHO-K1 CCR6 PathHunter beta-arrestin, luminescence, CCL20-stimulated;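 active = compounds whose inhibition of the agonist-driven luminescence signal at 20 µM reaches about 50%, limit read from the data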;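 also: cells stimulated with CCL20 at 14 nM final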
APJ antag = APJ receptor antagonism. inhibition, % at 20 µM. hit rate 0.32% among 330,000. P35414. CHO-K1 APJ beta-arrestin complementation, luminescence;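 active = inhibition above about 40% at 20 µM, limit read from the data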;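 also: cells challenged with 10 nM apelin-13 agonist together with compound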
EBI2 conf = EBI2 (human) antagonism, single concentration confirmation | inhibition, % at 5 µM | hit rate 29% among 2,400 | EBI2 beta-arrestin luminescence, 7a,25-OHC antagonism | shares compounds with EBI2 antag;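 active = inhibition of at least 50%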
EBI2 agonist = activates EBI2, counter-screen for EBI2 antagonists; shares compounds with EBI2 antag; activation, % at 5 µM; 2,400 tested, under 10 active; EBI2-expressing cells, agonist mode, luminescence, 60 min; 0% vehicle, 100% 7α,25-dihydroxycholesterol control; AID 652000;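 active = activation of at least 50%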
bGal counter = counter-screen for EBI2 antagonists: E. coli beta-galactosidase inhibition; hit rate 1% among 2,400; shares compounds with EBI2 antag; purified beta-galactosidase, luminescent Galacton Star, 15 min; AID 652176; inhibition, % at 5 µM;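 active = replicate-average signal at least 3 plate SD below neutral wells, shown as high inhibition, flagging enzyme-inhibiting false positives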;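 also: higher means stronger loss of beta-gal luminescence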
Of the large screens only hits and unclear results are named; the others gave an inactive call (follow-up assays come after a bar, where shown). Rows were chosen to be rich in hits. Some 1.8% of all compounds tested hit in one or more screens of this group.

Cc1csc(N=Cc2ccc([N+](=O)[O-])o2)n1	none (no result: Beta2AR agonist, APJ agonist, CCR6 antagonist, APJ antag)
Cc1ccc(C(=O)Nc2ccccc2C(=O)NCc2ccco2)cc1	none
CCn1c(COc2ccc(C)cc2)nnc1SCc1nc2ccccc2[nH]1	none
COc1ccc(/C=C/C(=O)N2CCN(c3ccccn3)CC2)c(OC)c1OC	none
CC1CC(C)CN(S(=O)(=O)c2ccc(C(=O)N3CCN(c4ccccc4)CC3)cc2)C1 (centres undefined)	EBI2 antag 57 | EBI2 conf inactive | EBI2 agonist inactive | bGal counter inactive
COc1ccc(/C=C/C(=O)N2CCC(c3ccccc3)C2)cc1 (centres undefined)	EBI2 antag 70 | EBI2 conf 55 | EBI2 agonist inactive | bGal counter inactive
COc1ccc(C(c2nnnn2Cc2ccccc2)N2CCN(C/C=C/c3ccccc3)CC2)cc1 (centres undefined)	EBI2 antag 49.6 (no result: Beta2AR agonist, APJ agonist, CCR6 antagonist, APJ antag) | EBI2 conf inactive | EBI2 agonist inactive | bGal counter inactive
COc1ccc(Nc2ccc(Nc3ccc(OC)cc3)nn2)cc1	EBI2 antag 69 | EBI2 conf inactive | EBI2 agonist inactive | bGal counter inactive
O=C(c1cc2ccccc2o1)N1CCN(Cc2ccc3c(c2)OCO3)CC1	EBI2 antag 70 | EBI2 conf inactive | EBI2 agonist inactive | bGal counter inactive
Cc1ccc(CONC(=O)c2ccc(OC(F)F)cc2)cc1	EBI2 antag 78.2 | EBI2 conf 71.2 | EBI2 agonist inactive | bGal counter inactive
O=C1S/C(=C\c2ccc(O)c([N+](=O)[O-])c2)C(=O)N1c1ccccc1Cl	none
CCCC(=O)n1nc(-c2ccccc2)nc1SC	EBI2 antag 43 | EBI2 conf inactive | EBI2 agonist inactive | bGal counter inactive
COc1ccc([C@H]2CC(=O)C=C(c3ccc(OC)c(F)c3)C2)cc1	EBI2 antag 51.1 | EBI2 conf inactive | EBI2 agonist inactive | bGal counter inactive
Nc1cc(N)nc(SCC(=O)NC2CCCCCCC2)n1	none
CCOC(=O)[C@]12CCCC=C1N(Cc1ccc(Cl)cc1Cl)C(=O)[C@H](CC(=O)N1CCSCC1)C2	none (no result: Beta2AR agonist, APJ agonist, CCR6 antagonist, APJ antag)
Cc1sc2ncnc(N3CCC(C(=O)NNC(=O)COc4ccc(Br)cc4)CC3)c2c1C	EBI2 antag 56.9 | EBI2 conf inactive | EBI2 agonist inactive | bGal counter inactive
CCn1nc(C)c(NC(=O)c2cnn3c(C(F)F)cc(-c4ccccc4)nc23)c1C	none
COc1ccc(C(=O)Nc2ccc(O)c3c(=O)cc(-c4cccc(Cl)c4)oc23)cc1	EBI2 antag 44 | EBI2 conf inactive | EBI2 agonist inactive | bGal counter inactive
Cc1ccc2c(C)c(C(=O)N3CCN(Cc4ccc5c(c4)OCO5)CC3)oc2c1C	EBI2 antag 44 | EBI2 conf inactive | EBI2 agonist inactive | bGal counter inactive
COc1cc(C(=O)OCCc2cc3ccccc3c(=O)o2)cc(OC)c1OC	none
N#Cc1ccc(C(=O)N2CCN(S(=O)(=O)c3ccc(Br)s3)CC2)cc1	EBI2 antag 66 | EBI2 conf inactive | EBI2 agonist inactive | bGal counter inactive
COc1cccc(NC(=S)NC(=O)c2cncc(Br)c2)c1	none
O=C(C1=NNC2C(=O)N(c3ccccc3)C(=O)C12)c1nc(Cl)ccc1Cl (centres undefined)	none
O=C(c1ccc(-c2ccc([N+](=O)[O-])cc2)o1)N1CCCC(C(F)(F)F)C1 (centres undefined)	none
C[C@H](NC(=O)c1ccc(C(C)(C)C)cc1)C(=O)N1CCN(C/C=C/c2ccccc2)CC1	EBI2 antag 72.1 | EBI2 conf 53.8 | EBI2 agonist inactive | bGal counter inactive
COc1cccc(SCC2(O)CCN(C(=O)c3ccc(Cl)cc3)CC2)c1	EBI2 antag 55 | EBI2 conf inactive | EBI2 agonist inactive | bGal counter inactive
CCN(Cc1cc2ccccc2[nH]c1=O)S(=O)(=O)c1ccccc1	none
O=C(/C=C/c1ccc2ccccc2n1)N1CCN(S(=O)(=O)c2ccccc2F)CC1	EBI2 antag 54.6 | EBI2 conf inactive | EBI2 agonist inactive | bGal counter inactive
c1ccc(OCCNc2nc(NCC3CC3)nc3cc(-c4ccccc4)sc23)cc1	EBI2 antag 68 (no result: Beta2AR agonist, APJ agonist, CCR6 antagonist, APJ antag) | EBI2 conf 62 | EBI2 agonist inactive | bGal counter inactive
Cc1cc(C(=O)N/N=C/c2cccc([N+](=O)[O-])c2O)n[nH]1	none
O=c1c2ccccc2n(Cc2ccccc2F)c(=O)n1Cc1ccccc1F	EBI2 antag 54 | EBI2 conf inactive | EBI2 agonist inactive | bGal counter inactive
COc1ccccc1NC(=O)CCc1nnc2ccc(N3CCN(C)CC3)nn12	none
CC(C)n1c(=O)nc(-c2ccccc2)c2cc3c(cc21)OCO3	none (no result: Beta2AR agonist, APJ agonist, CCR6 antagonist, APJ antag)
C=CCNc1nnnc2c1sc1nc(N3CCOCC3)c3c(c12)CCCC3	EBI2 antag 52 | EBI2 conf inactive | EBI2 agonist inactive | bGal counter inactive
O=C(NCCN1CCOCC1)c1ccc(/C=C2\Sc3ccccc3N(Cc3ccccc3F)C2=O)cc1	none
COc1ccc(OCC(=O)N2CCC3(CC2)CC(=O)c2ccccc2O3)cc1	EBI2 antag 77.4 | EBI2 conf 60.7 | EBI2 agonist inactive | bGal counter inactive
COc1ccc(S(=O)(=O)N2CCN(C(=O)c3cc(-c4ccc(C)cc4)n[nH]3)CC2)cc1	EBI2 antag 74 | EBI2 conf inactive | EBI2 agonist inactive | bGal counter inactive
Cc1c(C)c2ccc(OCC(=O)NCCCn3ccnc3)c(C)c2oc1=O	none
Cc1ccc(Cn2c(=O)n(Cc3ccco3)c(=O)c3ccccc32)cc1	EBI2 antag 69 | EBI2 conf inactive | EBI2 agonist inactive | bGal counter inactive
COc1ccc(-c2nc(N)ncc2-c2ccccc2OC)c(O)c1	EBI2 antag 45.9 | EBI2 conf inactive | EBI2 agonist inactive | bGal counter inactive
CCCCN1CC(N2CCN(CCN(C)C)CC2)CS1(=O)=O (centres undefined)	none (no result: Beta2AR agonist, APJ agonist, CCR6 antagonist, APJ antag)
CCc1noc(C)c1C(=O)OCC(=O)Nc1cccc(C)c1	none
COC(=O)N/N=C/c1cc(N=Nc2ccccc2)ccc1O	none
c1ccc(COc2cccc(-c3cc4nc(NCCc5ccncc5)ccn4n3)c2)cc1	EBI2 antag 47 (no result: Beta2AR agonist, APJ agonist, CCR6 antagonist, APJ antag) | EBI2 conf inactive | EBI2 agonist inactive | bGal counter inactive
